Activity calls are given as the source filed them. The rule behind the calls is not given here.
Columns and labels:
[1] = system: Pseudomonas aeruginosa; test: Bactericidal activity against Pseudomonas aeruginosa isolate 1 with AMP-CFZ-CIP-CTX-CXM-GEN-LVX-SXT-TET resistance phenotype assessed as concentration required for >= 3 log10 CFU/ml reduction in viable bacteria in 40% heat-inactivated human serum after 1.5 hrs by liquid microdilution assay; type: functional
In short: (§1)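 The buffer microdilution kill assay (1 × 10^7 CFU/ml mid-log cells, 10 μl in 100 μl, 37°C, 1.5 h, CFU on tryptone soy agar after 24 h) with serum added to 20% or 40% final. Serum was pooled from five healthy donors, clotted at room temperature, spun at 300 × g and heat-inactivated at 56°C for 30 min.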

[2] = system: Acinetobacter baumannii; test: Antimicrobial activity against Acinetobacter baumannii isolate 3 with AMP-AMC-CFZ-CIP-IPM-SXT-TET-TOB resistance phenotype assessed as time to kill at bactericidal concentration; type: functional
In short: (§2)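 Time-kill in 10 mM sodium phosphate buffer, pH 7.4: 1 × 10^7 CFU/ml mid-log clinical isolate (10 μl) exposed at 37°C to peptide at the 1.5-h bactericidal concentration or twofold that, in 100 μl. Samples taken from 2 min onward, plated on tryptone soy agar, CFU counted after 24 h at 37°C. Killing taken as ≥3 log10 CFU/ml drop.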

[3] = system: Acinetobacter baumannii; test: Bactericidal activity against Acinetobacter baumannii isolate 1 with AMP-AMC-CFZ-CIP-IPM-LVX-PIP-SXT-TET resistance phenotype assessed as concentration required for >= 3 log10 CFU/ml reduction in viable bacteria in sodium phosphate buffer at pH 7.4 after 1.5 hrs by liquid microdilution assay; type: functional
In short: (§3)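 Clinical multidrug-resistant isolates grown to mid-log in tryptone soy broth and stored frozen. Exponential cells resuspended in 10 mM sodium phosphate buffer, pH 7.4, at 1 × 10^7 CFU/ml; 10 μl incubated with graded peptide concentrations in 100 μl at 37°C for 1.5 h. Plated on tryptone soy agar, CFU read after 24 h at 37°C. Peptide stocks in 20% ethanol.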

[4] = system: Pseudomonas aeruginosa; test: Bactericidal activity against Pseudomonas aeruginosa isolate 1 with AMP-CFZ-CIP-CTX-CXM-GEN-LVX-SXT-TET resistance phenotype assessed as concentration required for >= 3 log10 CFU/ml reduction in viable bacteria in 20% heat-inactivated human serum after 1.5 hrs by liquid microdilution assay; type: functional; in short: as §1
[5] = system: Enterococcus faecium; test: Bactericidal activity against Enterococcus faecium isolate 6 with AMP-AMC-CLI-CRO-CTX-CIP-ERY-GEN-KAN-LVX-SXT-VAN resistance phenotype assessed as concentration required for >= 3 log10 CFU/ml reduction in viable bacteria in sodium phosphate buffer at pH 7.4 after 1.5 hrs by liquid microdilution assay; type: functional; in short: as §3
[6] = system: Enterococcus faecium; test: Antimicrobial activity against Enterococcus faecium isolate 3 with AMP-CIP-CTX-ERY-GEN-LVX-SXT-TEC-VAN resistance phenotype assessed as time to kill at twofold the bactericidal concentration; type: functional, organism-based; in short: as §2
[7] = system: Pseudomonas aeruginosa; test: Antimicrobial activity against Pseudomonas aeruginosa isolate 1 with AMP-CFZ-CIP-CTX-CXM-GEN-LVX-SXT-TET resistance phenotype at bactericidal concentration after 30 mins by time kill assay; type: functional, organism-based; in short: as §2
[8] = system: Stenotrophomonas maltophilia; test: Bactericidal activity against Stenotrophomonas maltophilia isolate 4 with AMK-CAZ-CIP-FEP-IPM-SAM-TZP resistance phenotype assessed as concentration required for >= 3 log10 CFU/ml reduction in viable bacteria in sodium phosphate buffer at pH 7.4 after 1.5 hrs by liquid microdilution assay; type: functional; in short: as §3
[9] = system: Acinetobacter baumannii; test: Bactericidal activity against Acinetobacter baumannii isolate 3 with AMP-AMC-CFZ-CIP-IPM-SXT-TET-TOB resistance phenotype assessed as concentration required for >= 3 log10 CFU/ml reduction in viable bacteria in sodium phosphate buffer at pH 7.4 after 1.5 hrs by liquid microdilution assay; type: functional; in short: as §3
[10] = system: Staphylococcus aureus; test: Bactericidal activity against Staphylococcus aureus isolate 3 with AMC-AMP-CIP-ERY-GEN-LVX-OXA resistance phenotype assessed as concentration required for >= 3 log10 CFU/ml reduction in viable bacteria in sodium phosphate buffer at pH 7.4 after 1.5 hrs by liquid microdilution assay; type: functional; in short: as §3
[11] = system: Stenotrophomonas maltophilia; test: Bactericidal activity against Stenotrophomonas maltophilia isolate 1 with AMK-CIP-CTX-IPM-MEM-SAM-TZP resistance phenotype assessed as concentration required for >= 3 log10 CFU/ml reduction in viable bacteria in sodium phosphate buffer at pH 7.4 after 1.5 hrs by liquid microdilution assay; type: functional; in short: as §3
[12] = system: Pseudomonas aeruginosa; test: Bactericidal activity against Pseudomonas aeruginosa isolate 1 with AMP-CFZ-CIP-CTX-CXM-GEN-LVX-SXT-TET resistance phenotype assessed as concentration required for >= 3 log10 CFU/ml reduction in viable bacteria in sodium phosphate buffer at pH 7.4 after 1.5 hrs by liquid microdilution assay; type: functional; in short: as §3
[13] = system: Staphylococcus aureus; test: Bactericidal activity against Staphylococcus aureus isolate 2 with AMC-AMP-CIP-ERY-GEN-LVX-OXA-RIF-TET resistance phenotype assessed as concentration required for >= 3 log10 CFU/ml reduction in viable bacteria in sodium phosphate buffer at pH 7.4 after 1.5 hrs by liquid microdilution assay; type: functional; in short: as §3
[14] = system: Pseudomonas aeruginosa; test: Bactericidal activity against Pseudomonas aeruginosa isolate 2 with AMP-CFZ-CIP-CTX-CXM-GEN-LVX-IPM-MEM-SXT-TET resistance phenotype assessed as concentration required for >= 3 log10 CFU/ml reduction in viable bacteria in sodium phosphate buffer at pH 7.4 after 1.5 hrs by liquid microdilution assay; type: functional; in short: as §3
[15] = system: Enterococcus faecium; test: Bactericidal activity against Enterococcus faecium isolate 3 with AMP-CIP-CTX-ERY-GEN-LVX-SXT-TEC-VAN resistance phenotype assessed as concentration required for >= 3 log10 CFU/ml reduction in viable bacteria in 20% heat-inactivated human serum after 1.5 hrs by liquid microdilution assay; type: functional; in short: as §1
[16] = system: Stenotrophomonas maltophilia; test: Bactericidal activity against Stenotrophomonas maltophilia isolate 2 with AMK-CIP-CTX-IPM-MEM-SAM-TZP resistance phenotype assessed as concentration required for >= 3 log10 CFU/ml reduction in viable bacteria in sodium phosphate buffer at pH 7.4 after 1.5 hrs by liquid microdilution assay; type: functional; in short: as §3
[17] = system: Stenotrophomonas maltophilia; test: Bactericidal activity against Stenotrophomonas maltophilia isolate 2 with AMK-CIP-CTX-IPM-MEM-SAM-TZP resistance phenotype assessed as concentration required for >= 3 log10 CFU/ml reduction in viable bacteria in 40% heat-inactivated human serum after 1.5 hrs by liquid microdilution assay; type: functional; in short: as §1
[18] = system: Acinetobacter baumannii; test: Bactericidal activity against Acinetobacter baumannii isolate 3 with AMP-AMC-CFZ-CIP-IPM-SXT-TET-TOB resistance phenotype assessed as concentration required for >= 3 log10 CFU/ml reduction in viable bacteria in 20% heat-inactivated human serum after 1.5 hrs by liquid microdilution assay; type: functional; in short: as §1
[19] = system: Stenotrophomonas maltophilia; test: Antimicrobial activity against Stenotrophomonas maltophilia isolate 2 with AMK-CIP-CTX-IPM-MEM-SAM-TZP resistance phenotype assessed as assessed as time to kill at twofold bactericidal concentration; type: functional; in short: as §2
[20] = system: Staphylococcus aureus; test: Antimicrobial activity against Staphylococcus aureus isolate 1 with AMC-AMP-CIP-ERY-GEN-OXA-RIF resistance phenotype at twofold the bactericidal concentration within 30 mins; type: functional, organism-based; in short: as §2
[21] = system: Staphylococcus aureus; test: Bactericidal activity against Staphylococcus aureus isolate 1 with AMC-AMP-CIP-ERY-GEN-OXA-RIF resistance phenotype assessed as concentration required for >= 3 log10 CFU/ml reduction in viable bacteria in sodium phosphate buffer at pH 7.4 after 1.5 hrs by liquid microdilution assay; type: functional; in short: as §3

For H-GIFSKLAGKKLKNLLISG-NH2, the Activity [1] was 128 µM, the Time [2] was 2 min and the Activity [3] was 0.5 µM. The Activity [4] was 4 µM, the Activity [5] was 2 µM and the Activity [6] was “inactive”. For the same substance, the Activity [7] was “inactive”, the Activity [8] was 0.5 µM and the Activity [9] was 1 µM. The Activity [10] was 8 µM, the Activity [11] was 0.5 µM and the Activity [12] was 1 µM. The Activity [13] was 16 µM, the Activity [14] was 1 µM and the Activity [15] was 32 µM. The Activity [16] was 0.5 µM, the Activity [17] was 16 µM and the Activity [18] was 16 µM. The Time [19] was 2 min, the Activity [20] was “inactive” and the Activity [21] was 32 µM.

Reference: ChEMBL document CHEMBL1151458, “Comparative analysis of the bactericidal activities of amphibian peptide analogues against multidrug-resistant nosocomial bacterial strains” (2008)
